Assay [1] concerns CHO. In words: Inhibitory activity against N-acetyl-L-aspartyl-L-glutamate (NAAG) peptidase of rat stably expressed in CHO cells at 100 uM. The assay is classed as cell-based.
Assay [2] addresses Metabotropic glutamate receptor 3 (Homo sapiens, UniProt Q14832). In words: Agonist potency against cloned Metabotropic glutamate receptor 3. The assay is classed as functional. A digest of the protocol:
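mGluR3 activity was measured on a chimeric mGluR3/1a receptor, which carries mGluR3 pharmacology but couples to phospholipase C. Agonist response was read as accumulation of inositol phosphates.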

Assay [3] has as its system CHO. In words: Inhibitory activity against N-acetyl-L-aspartyl-L-glutamate (NAAG) peptidase of rat stably expressed in CHO cells at 100 uM; NA=no activity. The assay is classed as cell-based.

Values joined by “and” are separate entries in the source; they are usually repeats but may differ in a detail not shown here. Equal values may be shown once. Active and inactive are the calls of the source. The rule behind the calls is not given here. Some results are limits rather than exact numbers.

From ChEMBL document CHEMBL1133715, “Dual function glutamate-related ligands: discovery of a novel, potent inhibitor of glutamate carboxypeptidase II possessing mGluR3 agonist activity” (J Med Chem, 2000) come the findings set out here.

Metabotropic glutamate receptor 3, sequence (Q14832 whole entry): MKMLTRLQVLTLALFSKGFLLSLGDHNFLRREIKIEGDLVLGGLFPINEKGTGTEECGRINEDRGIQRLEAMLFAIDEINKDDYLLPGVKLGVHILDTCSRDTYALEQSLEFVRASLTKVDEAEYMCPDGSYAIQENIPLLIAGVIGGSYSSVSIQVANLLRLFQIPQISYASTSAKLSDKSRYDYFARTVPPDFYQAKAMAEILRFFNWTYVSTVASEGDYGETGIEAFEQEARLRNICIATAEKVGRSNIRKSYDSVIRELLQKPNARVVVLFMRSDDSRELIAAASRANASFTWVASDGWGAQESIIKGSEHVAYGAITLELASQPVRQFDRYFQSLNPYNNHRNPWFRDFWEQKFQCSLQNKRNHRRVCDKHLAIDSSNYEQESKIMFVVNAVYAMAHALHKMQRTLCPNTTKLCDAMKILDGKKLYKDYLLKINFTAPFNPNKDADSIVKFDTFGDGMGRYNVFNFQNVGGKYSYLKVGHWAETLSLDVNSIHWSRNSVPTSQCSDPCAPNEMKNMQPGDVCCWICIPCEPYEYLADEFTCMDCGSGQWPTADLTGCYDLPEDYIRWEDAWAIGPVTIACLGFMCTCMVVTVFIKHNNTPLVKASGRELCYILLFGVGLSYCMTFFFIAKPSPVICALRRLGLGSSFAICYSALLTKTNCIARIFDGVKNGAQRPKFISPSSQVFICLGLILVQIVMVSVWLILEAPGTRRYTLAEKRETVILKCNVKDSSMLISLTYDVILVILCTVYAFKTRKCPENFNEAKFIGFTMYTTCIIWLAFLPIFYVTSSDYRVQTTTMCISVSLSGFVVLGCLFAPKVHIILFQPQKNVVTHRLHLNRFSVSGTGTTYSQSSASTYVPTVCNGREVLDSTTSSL

In the case of `O=C(O)CCC(=O)CC(CCC(=O)O)C(=O)O` (stereo unspecified), in the assay with CHO [1], the inhibition is 35%.
Consider `O=C(O)CCC(CP(=O)(O)CC(CCC(=O)O)C(=O)O)C(=O)O` (stereo unspecified), for which the inhibition with CHO [1] was 21.7% and 6.9% and 22.3%. Besides, the EC50 in assay [2] was 39 µM and 45 µM and 51 µM.
On to `O=C(O)CC[C@H](CP(=O)(O)C[C@H](CCC(=O)O)C(=O)O)C(=O)O`, for which, in assay [2], the EC50 was 33 µM.
As to `O=C(O)CCC(CC(=O)CC(CCC(=O)O)C(=O)O)C(=O)O` (stereo unspecified), the EC50 in assay [2] was > 300 µM. Moreover, the inhibition entry in the assay on CHO [3] is “inactive”.

Usually inhibition stands for the drop in the measured response relative to a control, in per cent. What is called EC50 is the midpoint of the concentration-response curve. Low readings indicate greater potency, high ones weaker potency.
